pIC50: −log10 of the molar value. The source made the active and inactive calls. No cut-off for these calls is given here.
Legend:
K562 = experiment: Cytotoxicity against human K562 cells after 72 hrs by MTT assay; settings: K562, 72 h
HCT-116 = experiment: Cytotoxicity against human HCT116 cells after 72 hrs by MTT assay; settings: HCT-116, 72 h
A549 = experiment: Cytotoxicity against human A549 cells after 72 hrs by MTT assay; settings: A549, 72 h
HepG2 = experiment: Cytotoxicity against human HepG2 cells after 72 hrs by MTT assay; settings: HepG2, 72 h
HeLa = experiment: Cytotoxicity against human HeLa cells after 72 hrs by MTT assay
HUVEC [1] = experiment: Antiinflammatory activity in HUVEC assessed as downregulation of LPS-induced IFN-gamma mRNA expression at 0.8 to 100 uM by qRT-PCR method; format: functional, cell-based; settings: Homo sapiens
How it was run: (§1)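 HUVEC cells grown in DMEM with 10% FBS, streptomycin and penicillin, at 37 °C in humidified 5% CO2. Drug groups received 0.8, 4, 20 or 100 μM drug plus 10 μg/mL LPS. Model group got medium plus LPS, controls got medium only, n = 3 per group. Cells harvested after varying times for cytokine mRNA measurement. Mean ± SD of three independent experiments.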

Bos taurus = species on record: Bos taurus; experiment: Inhibition of calf thymus topoisomerase 1 assessed as decrease in relaxation of supercoiled pBR322 DNA at 100 uM after 30 mins by agarose gel electrophoresis
How it was run: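 Calf-thymus topoisomerase I relaxation of negatively supercoiled pBR322. Supercoiled and relaxed DNA bands resolved. Test concentration 100 μM. Hydroxycamptothecine served as positive control.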

HUVEC [2] = experiment: Antiinflammatory activity in HUVEC assessed as downregulation of LPS-induced IL6 mRNA expression at 0.8 to 100 uM by qRT-PCR method; format: functional, cell-based; settings: Homo sapiens; how it was run: as §1
HUVEC [3] = experiment: Antiinflammatory activity in LPS stimulated HUVEC assessed as upregulation of IL10 mRNA expression at 0.8 to 100 uM by qRT-PCR method; format: functional, cell-based; settings: Homo sapiens; how it was run: as §1
HUVEC [4] = experiment: Antiinflammatory activity in HUVEC assessed as downregulation of LPS-induced IL1 mRNA expression at 0.8 to 100 uM by qRT-PCR method; format: functional, cell-based; settings: Homo sapiens; how it was run: as §1

Row | inhibition (Bos taurus) | Structure (SMILES) | pIC50 (K562) | pIC50 (HCT-116) | pIC50 (A549) | pIC50 (HepG2) | pIC50 (HeLa) | Activity (HUVEC [1]) | Activity (HUVEC [2]) | Activity (HUVEC [3]) | Activity (HUVEC [4])
1 |  | CC(=O)O[C@H]1C(=O)[C@@]2(C)[C@H]([C@H](OC(=O)c3ccccc3)[C@]3(O)C[C@H](OC(=O)[C@H](O)[C@@H](NC(=O)c4ccccc4)c4ccccc4)C(C)=C1C3(C)C)[C@]1(OC(C)=O)CO[C@@H]1C[C@@H]2O [PACLITAXEL] | 5.57 | 5.48 | 5.26 | 5.17 | 5.77 |  |  |  | 
2 | Active | O=C(/C=C/c1ccc(O)cc1)C1=C(O)C(C2C3=C(O)[C@@](O)(C4O[C@H](CO)[C@@H](O)[C@H](O)[C@H]4O)C(=O)C(C(=O)/C=C/c4ccc(O)cc4)=C3O[C@@H]2[C@@H](O)[C@H](O)[C@H](O)CO)=C(O)[C@@](O)(C2O[C@H](CO)[C@@H](O)[C@H](O)[C@H]2O)C1=O (stereo partly drawn) |  |  |  |  |  | Dose-dependent effect | Dose-dependent effect | Dose-dependent effect | Dose-dependent effect
3 |  | O=C(/C=C/c1ccc(O)cc1)C1=C(O)C(Cc2c(O)c(O[C@@H]3O[C@H](CO)[C@@H](O)[C@H](O)[C@H]3O)c(O)c3c(=O)c(O[C@@H]4O[C@H](CO)[C@@H](O)[C@H](O)[C@H]4O)c(-c4ccc(O)cc4)oc23)=C(O)[C@@](O)(C2O[C@H](CO)[C@@H](O)[C@H](O)[C@H]2O)C1=O (stereo partly drawn) |  |  |  |  |  |  | Active | Dose-dependent effect | Active
